Results: ChEMBL document CHEMBL3232802, “6-Amino-2,4,5-trimethylpyridin-3-ols: a new general synthetic route and antiangiogenic activity” (2014)

Tests used:
Chorioallantoic membrane [1] = assay: Antiangiogenic activity in chicken chorioallantoic membrane assessed as inhibition of VEGF-induced blood vessel formation at 0.01 nmol […] measured after 3 days; format: functional, cell membranes; details: Gallus gallus
A549 [2] = assay: Cytotoxicity against human A549 cells inoculated with chicken chorioallantoic membrane assessed as tumor inhibition at 1 pmol after 3 days; format: functional
Summary of the method: (§1)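 A549 cells (2 × 10⁶ cells/CAM) in Matrigel implanted on CAM, then compound at different concentrations; incubated three days at 37 °C, 55% humidity. Tumor mass grown on CAM isolated and weighed; mean ± S.E.M.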

Chorioallantoic membrane [3] = assay: Antiangiogenic activity in human A549 cells inoculated chicken chorioallantoic membrane assessed as inhibition of blood vessel formation at 0.01 pmol after 3 days; format: functional, Gallus gallus
Summary of the method: (§2)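 A549 lung cancer cells (2 × 10⁶ cells/CAM) in Matrigel inoculated onto CAM instead of VEGF, then compound at varied doses; three days at 37 °C, 55% humidity. Vessel branch points within tumor region counted double-blind by two observers; mean ± S.E.M.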

A549 [4] = assay: Cytotoxicity against human A549 cells inoculated with chicken chorioallantoic membrane assessed as tumor inhibition at 0.01 pmol after 3 days; format: functional; summary of the method: as §1
Chorioallantoic membrane [5] = assay: Antiangiogenic activity in human A549 cells inoculated chicken chorioallantoic membrane assessed as inhibition of blood vessel formation after 3 days; format: functional, cell-based; details: Gallus gallus; summary of the method: as §2
Chorioallantoic membrane [6] = assay: Antiangiogenic activity in chicken chorioallantoic membrane assessed as inhibition of VEGF-induced blood vessel formation treated 30 mins before VEGF addition measured after 3 days; format: functional; details: Gallus gallus
A549 [7] = assay: Cytotoxicity against human A549 cells inoculated with chicken chorioallantoic membrane assessed as tumor inhibition after 3 days; format: functional, cell-based; summary of the method: as §1
A549 [8] = assay: Cytotoxicity against human A549 cells inoculated with chicken chorioallantoic membrane assessed as tumor inhibition at 0.1 pmol after 3 days; format: functional; summary of the method: as §1
Chorioallantoic membrane [9] = assay: Antiangiogenic activity in human A549 cells inoculated chicken chorioallantoic membrane assessed as inhibition of blood vessel formation at 1 pmol after 3 days; format: functional, Gallus gallus; summary of the method: as §2
Chorioallantoic membrane [10] = assay: Antiangiogenic activity in human A549 cells inoculated chicken chorioallantoic membrane assessed as inhibition of blood vessel formation at 0.1 pmol after 3 days; format: functional, Gallus gallus; summary of the method: as §2

Question: With Cc1nc(NCc2ccccc2)c(C)c(C)c1O as the compound, how does the inhibition (Chorioallantoic membrane [1]) read?
Answer: 56.7%

Question: Cc1nc(Nc2ccc3c(c2)OCO3)c(C)c(C)c1O was tested. Which inhibition (Chorioallantoic membrane [1]) did it give?
Answer: 62.4%

Question: Which inhibition (Chorioallantoic membrane [1]) does the source give for Cc1nc(Nc2ccccc2)c(C)c(C)c1O here?
Answer: 69.4%

Question: With CCCCCCCCCCCCCCCCNc1nc(C)c(O)c(C)c1C as the compound, how does the inhibition (Chorioallantoic membrane [1]) read?
Answer: 30.1%

Question: Which inhibition (Chorioallantoic membrane [1]) does the source give for Cc1nc(N(c2ccccc2)c2ccccc2)c(C)c(C)c1O here?
Answer: 65.4%

Question: With Cc1nc(NCCCOc2nc(C)c(O)c(C)c2C)c(C)c(C)c1O as the compound, how does the inhibition (Chorioallantoic membrane [1]) read?
Answer: 67.3%

Question: How did the “inhibition (INH)” value (A549 [2]) turn out when Cc1nc(Nc2ccc([N+](=O)[O-])cc2)c(C)c(C)c1O was run?
Answer: 50.1%

Question: What about the “inhibition (INH)” value (Chorioallantoic membrane [3]) of the same compound?
Answer: 19.9%

Question: What about the inhibition (Chorioallantoic membrane [1]) of the same compound?
Answer: 75%

Question: And the “inhibition (INH)” value (A549 [4])?
Answer: 25.3%

Question: And the inhibition (Chorioallantoic membrane [5])?
Answer: Dose-dependent effect

Question: What about the ID50 (Chorioallantoic membrane [6]) of the same compound?
Answer: 4.4 pg

Question: What about the inhibition (Chorioallantoic membrane [6]) of the same compound?
Answer: Dose-dependent effect

Question: What about the inhibition (A549 [7]) of the same compound?
Answer: Dose-dependent effect

Question: And the “inhibition (INH)” value (A549 [8])?
Answer: 44.4%

Question: What about the “inhibition (INH)” value (Chorioallantoic membrane [9]) of the same compound?
Answer: 34.5%

Question: What about the “inhibition (INH)” value (Chorioallantoic membrane [10]) of the same compound?
Answer: 25.6%

Question: Which inhibition (Chorioallantoic membrane [1]) does the source give for Cc1nc(-n2cccc2)c(C)c(C)c1O here?
Answer: 44%

Question: What does the source list for CN(C)c1ccc(/C=C2\C(=O)Nc3ccccc32)cc1?
Answer: inhibition (INH) (A549 [2]): 26.8%; inhibition (INH) (Chorioallantoic membrane [3]): 20.8%; inhibition (Chorioallantoic membrane [1]): 70.5%; inhibition (INH) (A549 [4]): 16.2%; inhibition (Chorioallantoic membrane [5]): Dose-dependent effect; ID50 (Chorioallantoic membrane [6]): 10.5 pg; inhibition (Chorioallantoic membrane [6]): Dose-dependent effect; inhibition (A549 [7]): Dose-dependent effect; inhibition (INH) (A549 [8]): 23.4%; inhibition (INH) (Chorioallantoic membrane [9]): 36.2%; inhibition (INH) (Chorioallantoic membrane [10]): 25.1%

Question: How did the inhibition (Chorioallantoic membrane [1]) turn out when CCCCCCNc1nc(C)c(O)c(C)c1C was run?
Answer: 53.7%

Question: With Cc1nc(N2CCN(C)CC2)c(C)c(C)c1O as the compound, how does the inhibition (Chorioallantoic membrane [1]) read?
Answer: 24.7%

Question: With Cc1nc(NCCCO)c(C)c(C)c1O as the compound, how does the inhibition (Chorioallantoic membrane [1]) read?
Answer: 46.3%

Question: With Cc1nc(N2CCCC2)c(C)c(C)c1O as the compound, how does the inhibition (Chorioallantoic membrane [1]) read?
Answer: 69.5%

Question: Cc1nc(Nc2ccccc2C(C)C)c(C)c(C)c1O was tested. Which inhibition (Chorioallantoic membrane [1]) did it give?
Answer: 55.3%

Question: Which inhibition (Chorioallantoic membrane [1]) does the source give for Cc1nc(N(C)c2ccccn2)c(C)c(C)c1O here?
Answer: 42.2%

Question: Cc1nc(N)c(C)c(C)c1O was tested. Which “inhibition (INH)” value (A549 [2]) did it give?
Answer: 27.4%

Question: What about the “inhibition (INH)” value (Chorioallantoic membrane [3]) of the same compound?
Answer: 16.6%

Question: What about the inhibition (Chorioallantoic membrane [1]) of the same compound?
Answer: 80.9%

Question: And the “inhibition (INH)” value (A549 [4])?
Answer: 20.5%

Question: What about the inhibition (Chorioallantoic membrane [5]) of the same compound?
Answer: Dose-dependent effect

Question: And the ID50 (Chorioallantoic membrane [6])?
Answer: 3.2 pg

Question: What about the inhibition (Chorioallantoic membrane [6]) of the same compound?
Answer: Dose-dependent effect

Question: And the inhibition (A549 [7])?
Answer: Dose-dependent effect

Question: What about the “inhibition (INH)” value (A549 [8]) of the same compound?
Answer: 25.2%

Question: What about the “inhibition (INH)” value (Chorioallantoic membrane [9]) of the same compound?
Answer: 20.7%

Question: What about the “inhibition (INH)” value (Chorioallantoic membrane [10]) of the same compound?
Answer: 18%

Question: For Cc1nc(N2CCOCC2)c(C)c(C)c1O, which inhibition (Chorioallantoic membrane [1]) is on record?
Answer: 59%

Question: With Cc1nc(Nc2ccc(Br)cc2)c(C)c(C)c1O as the compound, how does the inhibition (Chorioallantoic membrane [1]) read?
Answer: 61.7%

Question: With Cc1nc(NC2CCCCC2)c(C)c(C)c1O as the compound, how does the inhibition (Chorioallantoic membrane [1]) read?
Answer: 36.8%
